# According to ChEMBL document CHEMBL4825692, “Benzofuranyl-2-imidazoles as imidazoline I2 receptor ligands for Alzheimer's disease” (Eur J Med Chem, 2021):
# Experiments:
# [1] = Displacement of [3H]clonidine from imidazoline I1 receptor low affinity site in human hypothalamic membranes measured after 30 mins by liquid scintillation counting spectrometry; type: cell membranes, Hypothalamus, Membrane
# [2] = species on record: Homo sapiens; assay: Selectivity index, ratio of pKi for displacement of [3H]2-BFI from imidazoline I2 receptor in post-mortem human brain frontal cortex membrane to pKi for displacement of [3H]-RX821002 from adrenergic alpha 2 receptor in post-mortem human brain frontal cortex membrane; type: cell membranes
# [3] = Solubility of the compound in 99 % PBS buffer solution; type: physicochemical
# [4] = Microsomal stability in mouse liver microsomes assessed as parent compound remaining after 60 mins; type: ADME, Microsome; details: read-out: Stabilty
# In short: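 Human and mouse microsomes, incubation for 60 min, with percentage of parent compound remaining reported.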
# [5] = target: T1, Cytochrome P450 1A2 (Homo sapiens, UniProt P05177); assay: Inhibition of CYP1A2 (unknown origin) at 10 uM; type: ADME
# T1 sequence (P05177 whole entry): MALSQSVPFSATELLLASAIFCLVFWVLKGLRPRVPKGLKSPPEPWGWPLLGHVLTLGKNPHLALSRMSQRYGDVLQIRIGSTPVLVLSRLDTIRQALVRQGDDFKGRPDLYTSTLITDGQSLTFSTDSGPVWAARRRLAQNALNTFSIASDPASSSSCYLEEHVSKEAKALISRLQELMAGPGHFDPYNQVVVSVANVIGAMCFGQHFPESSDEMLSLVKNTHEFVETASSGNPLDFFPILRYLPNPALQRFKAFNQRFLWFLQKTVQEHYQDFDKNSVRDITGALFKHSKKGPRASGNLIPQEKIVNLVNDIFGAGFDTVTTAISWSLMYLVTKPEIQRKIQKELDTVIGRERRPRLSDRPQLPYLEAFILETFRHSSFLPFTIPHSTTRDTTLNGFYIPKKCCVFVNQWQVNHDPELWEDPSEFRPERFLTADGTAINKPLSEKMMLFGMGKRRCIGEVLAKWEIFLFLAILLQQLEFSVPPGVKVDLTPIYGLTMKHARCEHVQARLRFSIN
# In short: (§1)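 Recombinant human CYP1A2, CYP2C9, CYP2C19, CYP2D6 and CYP3A4 (7-BFC or DBF as probe) were tested with probe substances and fluorescent detection, with test compound at 10 μM.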
# [6] = target: Cytochrome P450 2D6 (Homo sapiens, UniProt P10635); assay: Inhibition of CYP2D6 (unknown origin) at 10 uM; type: ADME; in short: as §1
# [7] = target: Cytochrome P450 3A4 (Homo sapiens, UniProt P08684); assay: Inhibition of CYP3A4 (unknown origin) using as DBF as substrate at 10 uM; type: ADME; in short: as §1
# [8] = Plasma protein binding in human assessed as unbound fraction; type: ADME, cell-free
# [9] = Plasma protein binding in mouse assessed as unbound fraction; type: ADME, cell-free
# [10] = target: hERG (KCNH2) (Homo sapiens, UniProt Q12809); assay: Inhibition of human ERG at 10 uM
# [11] = system: LN-229; assay: Cytotoxicity against human LN-229 cells at 100 uM by real time IncuCyte proliferation assay; type: cell-based; details: ln-229, 100 µM
# In short: (§2)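 Adherent lines (LN-229, Capan-1, HCT-116, NCI-H460) seeded at 500–1500 cells/well and treated after overnight attachment. Suspension lines (HL-60, K-562, Z-138, DND-41) seeded at 2500–5500 cells/well directly with compound. Highest concentration 100 μM; proliferation tracked by real-time IncuCyte imaging over 72 h at 37 °C.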
# [12] = system: HCT-116; assay: Cytotoxicity against human HCT-116 cells at 100 uM by real time IncuCyte proliferation assay; type: cell-based; details: hct-116, 100 µM; in short: as §2
# [13] = Cytotoxicity against human DND41 cells at 100 uM by real time IncuCyte proliferation assay; type: cell-based; details: dnd41, 100 µM; in short: as §2
# [14] = system: HL-60; assay: Cytotoxicity against human HL-60 cells at 100 uM by real time IncuCyte proliferation assay; type: cell-based; details: hl-60, 100 µM; in short: as §2
# [15] = system: K562; assay: Cytotoxicity against human K562 cells at 100 uM by real time IncuCyte proliferation assay; type: cell-based; details: k562, 100 µM; in short: as §2
# [16] = system: Z-138; assay: Cytotoxicity against human Z138 cells at 100 uM by real time IncuCyte proliferation assay; type: cell-based; details: z-138, 100 µM; in short: as §2
# [17] = AUC (0 to infinity) in CD-1 mouse at 10 mg/kg, po measured after 24 hrs by HPLC/UV-VS analysis; type: ADME, organism-based; set-up: route oral, time 24 hrs, dose 10 mg/kg; details: in vivo
# In short: (§3)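 Male CD1 mice; plasma concentration of drug at 15 min to 24 h after a single oral 10 mg/kg dose, measured by HPLC with UV at 290 nm (calibration 0,025-5 μg/mL, peak area ratio). Non-compartmental analysis of mean concentration–time curves: AUC by trapezoidal rule, Cmax read directly from the mean curve.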
# [18] = Cmax in CD-1 mouse at 10 mg/kg, po measured after 24 hrs by HPLC/UV-VS analysis; type: ADME, organism-based; set-up: route oral, dose 10 mg/kg, time 24 hrs; details: in vivo; in short: as §3
# [19] = Terminal half life in CD-1 mouse at 10 mg/kg, po measured after 24 hrs by HPLC/UV-VS analysis; type: ADME, organism-based; details: in vivo, read-out: beta t1/2 (converted)
# In short: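 Male CD1 mice (40–50 g, n = 3–4 per group) received a single 10 mg/kg dose. Plasma was taken at 15, 30, 45 and 60 min and 2, 3, 4, 5, 8 and 24 h. Drug was measured by HPLC-UV at 290 nm against a calibration of 0,025-5 μg/mL. Non-compartmental analysis used the mean curve: t1/2β = ln2/β from least-squares terminal slope; Tmax read directly.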
# [20] = Hypothermic effect in CD-1 mouse assessed as reduction in body temperature at 50 mg/kg, ip measured up to 3 hrs by rectal thermometric method; type: ADME, organism-based; details: in vivo
# In short: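 Adult male and female CD-1 mice (n = 5 per group) given single i.p. doses (1, 5, 10, 20, 30, 50 mg/kg) or saline vehicle 2 ml/kg. Rectal temperature read with a digital probe before dosing and 1, 2 and 3 h after; change from basal value analysed by repeated measures ANOVA with Sidak's test.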
# [21] = Displacement of [3H]idazoxan from imidazoline I2 receptor high affinity site in rat brain cerebral cortex membrane measured after 30 mins by liquid scintillation counting spectrometry
# [22] = Displacement of [3H]2-BFI from imidazoline I2 receptor low affinity site in Swiss mouse brain cerebral cortex membrane measured after 45 mins by liquid scintillation counting spectrometry
# [23] = Displacement of [3H]2-BFI from imidazoline I2 receptor low affinity site in post-mortem human brain frontal cortex membrane two site model measured after 45 mins by liquid scintillation counting spectrometry
# [24] = species on record: Mus musculus; assay: Displacement of [3H]2-BFI from imidazoline I2 receptor in Swiss mouse brain cerebral cortex membrane assessed as occupancy at high affinity site measured after 45 mins by liquid scintillation counting spectrometry
# Cytochrome P450 2D6, sequence (P10635 whole entry): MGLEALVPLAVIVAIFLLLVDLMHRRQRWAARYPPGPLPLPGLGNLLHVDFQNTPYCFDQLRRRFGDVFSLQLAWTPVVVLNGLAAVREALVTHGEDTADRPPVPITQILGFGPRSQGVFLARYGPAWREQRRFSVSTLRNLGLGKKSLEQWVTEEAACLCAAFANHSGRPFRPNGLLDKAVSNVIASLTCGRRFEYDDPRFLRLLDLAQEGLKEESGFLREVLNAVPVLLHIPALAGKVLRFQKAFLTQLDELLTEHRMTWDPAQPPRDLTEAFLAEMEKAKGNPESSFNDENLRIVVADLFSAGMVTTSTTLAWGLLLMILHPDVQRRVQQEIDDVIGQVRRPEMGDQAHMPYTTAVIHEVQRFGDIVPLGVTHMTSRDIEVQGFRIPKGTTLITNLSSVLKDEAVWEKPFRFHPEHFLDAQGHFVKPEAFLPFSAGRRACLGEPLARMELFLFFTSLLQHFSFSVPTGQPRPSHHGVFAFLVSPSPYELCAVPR
# hERG (KCNH2), sequence (Q12809 whole entry): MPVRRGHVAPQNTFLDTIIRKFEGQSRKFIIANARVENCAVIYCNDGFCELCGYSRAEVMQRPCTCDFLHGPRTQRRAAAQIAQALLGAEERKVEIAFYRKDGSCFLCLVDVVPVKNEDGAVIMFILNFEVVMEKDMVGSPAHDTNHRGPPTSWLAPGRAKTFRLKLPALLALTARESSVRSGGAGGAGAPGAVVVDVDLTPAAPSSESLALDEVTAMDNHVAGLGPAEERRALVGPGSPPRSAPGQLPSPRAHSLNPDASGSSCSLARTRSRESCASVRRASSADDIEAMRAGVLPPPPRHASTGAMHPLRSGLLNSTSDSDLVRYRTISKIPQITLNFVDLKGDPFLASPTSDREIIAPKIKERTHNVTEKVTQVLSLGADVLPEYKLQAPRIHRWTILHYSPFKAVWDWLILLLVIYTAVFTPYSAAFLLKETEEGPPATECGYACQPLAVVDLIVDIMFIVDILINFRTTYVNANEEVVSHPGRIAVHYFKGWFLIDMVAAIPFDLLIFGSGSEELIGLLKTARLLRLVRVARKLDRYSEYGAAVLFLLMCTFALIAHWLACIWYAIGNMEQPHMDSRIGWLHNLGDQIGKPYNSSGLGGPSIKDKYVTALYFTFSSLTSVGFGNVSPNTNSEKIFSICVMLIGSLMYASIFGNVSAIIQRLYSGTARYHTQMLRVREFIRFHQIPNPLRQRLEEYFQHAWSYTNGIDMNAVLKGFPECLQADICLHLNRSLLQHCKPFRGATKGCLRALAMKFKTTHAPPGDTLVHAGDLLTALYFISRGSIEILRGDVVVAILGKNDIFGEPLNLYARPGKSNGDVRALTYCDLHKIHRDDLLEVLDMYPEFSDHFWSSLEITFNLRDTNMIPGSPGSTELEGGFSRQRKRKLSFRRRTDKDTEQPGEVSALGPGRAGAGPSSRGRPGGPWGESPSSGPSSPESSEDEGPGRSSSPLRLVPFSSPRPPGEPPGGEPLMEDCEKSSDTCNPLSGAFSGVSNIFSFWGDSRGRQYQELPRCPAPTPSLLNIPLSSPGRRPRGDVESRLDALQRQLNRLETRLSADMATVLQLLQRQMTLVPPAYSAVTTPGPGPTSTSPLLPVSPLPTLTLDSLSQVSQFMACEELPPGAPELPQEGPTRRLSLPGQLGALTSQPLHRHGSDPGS
# Cytochrome P450 3A4, sequence (P08684 whole entry): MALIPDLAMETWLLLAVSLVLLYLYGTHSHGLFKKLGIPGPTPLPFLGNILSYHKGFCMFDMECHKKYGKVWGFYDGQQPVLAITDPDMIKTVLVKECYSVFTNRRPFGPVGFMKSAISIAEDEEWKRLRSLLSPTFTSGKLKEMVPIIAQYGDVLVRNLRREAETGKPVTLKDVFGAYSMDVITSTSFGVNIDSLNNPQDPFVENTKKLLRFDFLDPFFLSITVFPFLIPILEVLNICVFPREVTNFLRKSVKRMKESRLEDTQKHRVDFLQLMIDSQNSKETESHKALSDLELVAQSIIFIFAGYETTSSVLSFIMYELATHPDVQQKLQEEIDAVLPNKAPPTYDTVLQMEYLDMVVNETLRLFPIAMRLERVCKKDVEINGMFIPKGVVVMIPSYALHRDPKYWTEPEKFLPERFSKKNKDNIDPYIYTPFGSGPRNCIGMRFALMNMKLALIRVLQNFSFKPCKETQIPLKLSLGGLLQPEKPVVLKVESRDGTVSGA
structure (smiles),measurement,setting,value
Cl.c1ccc2oc(-c3ncc[nH]3)cc2c1,Ki,[1],250 µM
same,Selectivity Index,[2],3090
same,solubility,[3],52.5 µM
same,remaining at 1 h,[4],36%
same,inhibition (INH),[5],Not Active
same,inhibition (INH),[6],Not Active
same,inhibition (INH),[7],Not Active
same,fraction unbound,[8],0.071
same,fraction unbound,[9],0.16
same,inhibition at 10 µM,[10],4%
same,Activity,[11],Non-Toxic
same,Activity,[12],Non-Toxic
same,Activity,[13],Non-Toxic
same,Activity,[14],Non-Toxic
same,Activity,[15],Non-Toxic
same,Activity,[16],Non-Toxic
same,AUC(0-inf),[17],2600 ng·h/mL
same,Cmax,[18],600 ng/mL
same,half-life,[19],6.7 h
same,Activity,[20],Toxic
same,pKi,[21],6.45
same,pKi,[22],6
same,pKi,[23],6.02
same,Activity,[24],41%
